{"data": "Measurements collected from several papers", "note": "Lines come from different studies, so protocols differ."}
{"SMILES": "COC1=CC(=O)c2ccccc2C1=O", "organism": "Trichophyton mentagrophytes", "assay": "microbial growth, broth dilution", "system": "ATCC9533", "conditions": "96 h", "measurement": "MIC", "result": "6.25 µg/mL"}
{"SMILES": "COC(CNC1=CC2=NCCc3c[nH]c(c32)C1=O)c1c[nH]c2ccccc12 (stereo not drawn)", "organism": "Babesia divergens", "assay": "parasite growth, SYBR Green", "conditions": "60 h, blood stage", "measurement": "IC50", "result": "578 nM"}
{"SMILES": "Cc1c(C(N)=O)c(N)n(N)c(=O)c1C#N", "organism": "Enterobacter cloacae", "assay": "microbial growth, well diffusion", "system": "ATCC23355", "conditions": "500 µg/mL", "measurement": "inhibition zone", "result": "21 mm"}
{"SMILES": "CN(Cc1ccc(C(C)(C)C)cc1)Cc1cccc2ccccc12", "organism": "Trichophyton mentagrophytes", "assay": "microbial growth, disc diffusion", "system": "ATCC18748", "conditions": "0.002 µg/mL, 72 h", "measurement": "inhibition zone", "result": "27.8 mm"}
{"SMILES": "NC1=CC2=NCCc3c[nH]c(c32)C1=O", "organism": "Babesia divergens", "assay": "parasite growth, SYBR Green", "conditions": "60 h, blood stage", "measurement": "IC50", "result": "411 nM"}
{"SMILES": "CN(C)c1ccc(-c2c(C(N)=S)c(N)n(N)c(=O)c2C#N)cc1", "organism": "Enterobacter cloacae", "assay": "microbial growth, well diffusion", "system": "ATCC23355", "conditions": "500 µg/mL", "measurement": "inhibition zone", "result": "14 mm"}
{"SMILES": "CN(Cc1ccc(C2(C(F)(F)F)CC2)cc1)Cc1cccc2ccccc12", "organism": "Trichophyton mentagrophytes", "assay": "microbial growth, disc diffusion", "system": "ATCC18748", "conditions": "0.256 µg/mL, 72 h", "measurement": "inhibition zone", "result": "≥ 55 mm"}
{"SMILES": "Cn1cc2c3c1C(=O)C(NCCc1ccc(O)cc1)=CC3=NCC2", "organism": "Babesia divergens", "assay": "parasite growth, SYBR Green", "conditions": "60 h, blood stage", "measurement": "IC50", "result": "1000 nM"}
{"SMILES": "N#Cc1c(-c2ccc(OCc3ccccc3)cc2)c(C(N)=O)c(N)n(N)c1=O", "organism": "Enterobacter cloacae", "assay": "microbial growth, well diffusion", "system": "ATCC23355", "conditions": "500 µg/mL", "measurement": "inhibition zone", "result": "10 mm"}
